# Assay results as given in ChEMBL document CHEMBL3616464, “One-pot synthesis of podophyllotoxin-thiourea congeners by employing NH₂SO₃H/NaI: Anticancer activity, DNA topoisomerase-II inhibition, and apoptosis inducing agents” (Bioorg Med Chem Lett, 2015).
# Active and inactive are the calls of the source. The rule behind the calls is not given here.
# What was measured:
# DU-145 [1] = test: Induction of apoptosis in human DU145 cells assessed as early apoptotic cells at 125 nM after 48 hrs using Annexin-V and propidium iodide staining (reference value: 1.40%); type: functional
# DU-145 [2] = test: Induction of apoptosis in human DU145 cells assessed as condensed chromatin at 500 nM after 48 hrs using acridine orange and ethidium bromide staining by fluorescence microscopic analysis; type: functional, cell-based
# Method in brief: (§1)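 DU-145 cells treated with 125, 250 or 500 nM for 48 h, then stained with acridine orange/ethidium bromide. Nuclear and chromatin morphology scored by fluorescence microscopy. Live cells appear green and late apoptotic nuclei red with EB. Untreated cells serve as control.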
# DU-145 [3] = test: Cell cycle arrest in human DU145 cells assessed as accumulation at S phase at 250 nM after 48 hrs by propidium iodide staining (reference value: 9.1%); type: functional
# DU-145 [4] = test: Induction of apoptosis in human DU145 cells assessed as live cells at 500 nM after 48 hrs using Annexin-V and propidium iodide staining (reference value: 86%); type: functional
# DU-145 [5] = test: Induction of apoptosis in human DU145 cells assessed as live cells at 125 nM after 48 hrs using Annexin-V and propidium iodide staining (reference value: 86%); type: functional
# DU-145 [6] = test: Induction of apoptosis in human DU145 cells assessed as late apoptotic cells at 250 nM after 48 hrs using Annexin-V and propidium iodide staining (reference value: 9.32%); type: functional
# [7] = Therapeutic index, ratio of IC50 for human RWPE1 cells to IC50 for human DU145 cells; type: cell-based; settings: RWPE1 cells versus DU145 cells, read-out: Ratio IC50
# Method in brief: (§2)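 Selectivity expressed as the fold by which the IC50 in normal prostate epithelial RWPE-1 cells exceeds the IC50 in the prostate cancer line (DU-145 or LNCaP).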
# DU-145 [8] = test: Cytotoxicity against human DU145 cells after 48 hrs by MTT assay; type: functional, cell-based; settings: DU-145, 48 h
# DU-145 [9] = test: Induction of apoptosis in human DU145 cells assessed as irregular distribution of chromatin at 250 nM after 48 hrs using acridine orange and ethidium bromide staining by fluorescence microscopic analysis; type: functional, cell-based; method in brief: as §1
# DU-145 [10] = test: Induction of apoptosis in human DU145 cells assessed as live cells at 250 nM after 48 hrs using Annexin-V and propidium iodide staining (reference value: 86%); type: functional
# DU-145 [11] = test: Cell cycle arrest in human DU145 cells assessed as accumulation at S phase at 125 nM after 48 hrs by propidium iodide staining (reference value: 9.1%); type: functional
# DU-145 [12] = test: Induction of apoptosis in human DU145 cells assessed as late apoptotic cells at 500 nM after 48 hrs by phase-contrast microscopic analysis; type: functional, cell-based
# Method in brief: (§3)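 DU-145 cells treated with 125, 250 or 500 nM for 48 h. Morphology (chromatin condensation, nuclear fragmentation, membrane blebbing, apoptotic bodies) examined under phase-contrast light microscope and compared with untreated control.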
# DU-145 [13] = test: Induction of apoptosis in human DU145 cells assessed as dead cells at 125 nM after 48 hrs using Annexin-V and propidium iodide staining (reference value: 3.28%); type: functional
# DU-145 [14] = test: Induction of apoptosis in human DU145 cells assessed as cell membrane blebbing at 125 to 500 nM after 48 hrs by phase-contrast microscopic analysis; type: functional, cell-based; method in brief: as §3
# DU-145 [15] = test: Induction of apoptosis in human DU145 cells assessed as dead cells at 250 nM after 48 hrs using Annexin-V and propidium iodide staining (reference value: 3.28%); type: functional
# DU-145 [16] = test: Induction of apoptosis in human DU145 cells assessed as nuclear fragmentation at 125 to 500 nM after 48 hrs by phase-contrast microscopic analysis; type: functional, cell-based; method in brief: as §3
# DU-145 [17] = test: Cell cycle arrest in human DU145 cells assessed as accumulation at G2/M phase at 500 nM after 48 hrs by propidium iodide staining (reference value: 22.5%); type: functional
# LNCaP = test: Cytotoxicity against human LNCAP cells after 48 hrs by MTT assay; type: functional, cell-based
# DU-145 [18] = test: Cell cycle arrest in human DU145 cells assessed as accumulation at G2/M phase at 250 nM after 48 hrs by propidium iodide staining (reference value: 22.5%); type: functional
# DU-145 [19] = test: Induction of apoptosis in human DU145 cells assessed as late apoptotic cells at 500 nM after 48 hrs using acridine orange and ethidium bromide staining by fluorescence microscopic analysis; type: functional, cell-based; method in brief: as §1
# DU-145 [20] = test: Induction of apoptosis in human DU145 cells assessed as reduction of cell population at 500 nM after 48 hrs by phase-contrast microscopic analysis; type: functional, cell-based; method in brief: as §3
# DU-145 [21] = test: Induction of apoptosis in human DU145 cells assessed as chromatin condensation at 125 nM after 48 hrs using acridine orange and ethidium bromide staining by fluorescence microscopic analysis; type: functional, cell-based; method in brief: as §1
# DU-145 [22] = test: Cell cycle arrest in human DU145 cells assessed as accumulation at G0/G1 phase at 125 nM after 48 hrs by propidium iodide staining (reference value: 43.5%); type: functional
# DU-145 [23] = test: Cell cycle arrest in human DU145 cells assessed as accumulation at G0/G1 phase at 250 nM after 48 hrs by propidium iodide staining (reference value: 43.5%); type: functional
# DU-145 [24] = test: Cell cycle arrest in human DU145 cells assessed as accumulation at G2/M phase at 125 nM after 48 hrs by propidium iodide staining (reference value: 22.5%); type: functional
# DU-145 [25] = test: Induction of apoptosis in human DU145 cells assessed as early apoptotic cells at 250 nM after 48 hrs using Annexin-V and propidium iodide staining (reference value: 1.40%); type: functional
# DU-145 [26] = test: Induction of apoptosis in human DU145 cells assessed as cell membrane blebbing at 125 nM after 48 hrs using acridine orange and ethidium bromide staining by fluorescence microscopic analysis; type: functional, cell-based; method in brief: as §1
# DU-145 [27] = test: Cell cycle arrest in human DU145 cells assessed as accumulation at S phase at 500 nM after 48 hrs by propidium iodide staining (reference value: 9.1%); type: functional
# DU-145 [28] = test: Induction of apoptosis in human DU145 cells assessed as dead cells at 500 nM after 48 hrs using Annexin-V and propidium iodide staining (reference value: 3.28%); type: functional
# [29] = Therapeutic index, ratio of IC50 for human RWPE1 cells to IC50 for human LNCAP cells; type: cell-based; settings: RWPE1 cells versus LNCAP cells, read-out: Ratio IC50; method in brief: as §2
# [30] = Cytotoxicity against human RWPE1 cells after 48 hrs by MTT assay; type: cell-based; settings: RWPE-1, 48 h
# DU-145 [31] = test: Induction of apoptosis in human DU145 cells assessed as formation of apoptotic bodies at 125 to 500 nM after 48 hrs by phase-contrast microscopic analysis; type: functional, cell-based; method in brief: as §3
# DU-145 [32] = test: Cell cycle arrest in human DU145 cells assessed as accumulation at G0/G1 phase at 500 nM after 48 hrs by propidium iodide staining (reference value: 43.5%); type: functional
# DU-145 [33] = test: Induction of apoptosis in human DU145 cells assessed as late apoptotic cells at 125 nM after 48 hrs using Annexin-V and propidium iodide staining (reference value: 9.32%); type: functional
# DU-145 [34] = test: Induction of apoptosis in human DU145 cells assessed as horseshoe-shaped cells at 125 nM after 48 hrs using acridine orange and ethidium bromide staining by fluorescence microscopic analysis; type: functional, cell-based; method in brief: as §1
# DU-145 [35] = test: Induction of apoptosis in human DU145 cells assessed as early apoptotic cells at 500 nM after 48 hrs using Annexin-V and propidium iodide staining (reference value: 1.40%); type: functional
# DU-145 [36] = test: Induction of apoptosis in human DU145 cells assessed as late apoptotic cells at 500 nM after 48 hrs using Annexin-V and propidium iodide staining (reference value: 9.32%); type: functional
# [37] = molecular target: DNA topoisomerase 2-alpha (Homo sapiens) (UniProt P11388); test: Inhibition of topoisomerase-2 (unknown origin) using kDNA assessed as increase of catenated kDNA level at 50 to 100 uM after 10 mins using ethidium bromide staining by agarose gel electrophoresis
# Method in brief: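 Topoisomerase II drug screening kit, with catenated DNA incubated with topoisomerase II (5 units) and test agent at 50 or 100 µM. Etoposide at 100 µM serves as standard. Products resolved on gel: catenated DNA is retained in the wells, and nicked/relaxed circular and linear forms are distinguished.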
# DU-145 [38] = test: Induction of apoptosis in human DU145 cells assessed as destructive fragmentation of nuclei at 250 nM after 48 hrs using acridine orange and ethidium bromide staining by fluorescence microscopic analysis; type: functional, cell-based; method in brief: as §1
# [39] = Cytotoxicity against human HGC cells after 48 hrs by MTT assay; type: functional, cell-based
# DU-145 [40] = test: Induction of apoptosis in human DU145 cells assessed as chromatin condensation at 125 to 500 nM after 48 hrs by phase-contrast microscopic analysis; type: functional, cell-based; method in brief: as §3
# MDA-MB-231 = test: Cytotoxicity against human MDA-MB-231 cells after 48 hrs by MTT assay; type: functional, cell-based; settings: MDA-MB-231, 48 h
# A549 = test: Cytotoxicity against human A549 cells after 48 hrs by MTT assay; type: functional, cell-based; settings: A549, 48 h
# Chain of DNA topoisomerase 2-alpha (Homo sapiens) (P11388 whole entry): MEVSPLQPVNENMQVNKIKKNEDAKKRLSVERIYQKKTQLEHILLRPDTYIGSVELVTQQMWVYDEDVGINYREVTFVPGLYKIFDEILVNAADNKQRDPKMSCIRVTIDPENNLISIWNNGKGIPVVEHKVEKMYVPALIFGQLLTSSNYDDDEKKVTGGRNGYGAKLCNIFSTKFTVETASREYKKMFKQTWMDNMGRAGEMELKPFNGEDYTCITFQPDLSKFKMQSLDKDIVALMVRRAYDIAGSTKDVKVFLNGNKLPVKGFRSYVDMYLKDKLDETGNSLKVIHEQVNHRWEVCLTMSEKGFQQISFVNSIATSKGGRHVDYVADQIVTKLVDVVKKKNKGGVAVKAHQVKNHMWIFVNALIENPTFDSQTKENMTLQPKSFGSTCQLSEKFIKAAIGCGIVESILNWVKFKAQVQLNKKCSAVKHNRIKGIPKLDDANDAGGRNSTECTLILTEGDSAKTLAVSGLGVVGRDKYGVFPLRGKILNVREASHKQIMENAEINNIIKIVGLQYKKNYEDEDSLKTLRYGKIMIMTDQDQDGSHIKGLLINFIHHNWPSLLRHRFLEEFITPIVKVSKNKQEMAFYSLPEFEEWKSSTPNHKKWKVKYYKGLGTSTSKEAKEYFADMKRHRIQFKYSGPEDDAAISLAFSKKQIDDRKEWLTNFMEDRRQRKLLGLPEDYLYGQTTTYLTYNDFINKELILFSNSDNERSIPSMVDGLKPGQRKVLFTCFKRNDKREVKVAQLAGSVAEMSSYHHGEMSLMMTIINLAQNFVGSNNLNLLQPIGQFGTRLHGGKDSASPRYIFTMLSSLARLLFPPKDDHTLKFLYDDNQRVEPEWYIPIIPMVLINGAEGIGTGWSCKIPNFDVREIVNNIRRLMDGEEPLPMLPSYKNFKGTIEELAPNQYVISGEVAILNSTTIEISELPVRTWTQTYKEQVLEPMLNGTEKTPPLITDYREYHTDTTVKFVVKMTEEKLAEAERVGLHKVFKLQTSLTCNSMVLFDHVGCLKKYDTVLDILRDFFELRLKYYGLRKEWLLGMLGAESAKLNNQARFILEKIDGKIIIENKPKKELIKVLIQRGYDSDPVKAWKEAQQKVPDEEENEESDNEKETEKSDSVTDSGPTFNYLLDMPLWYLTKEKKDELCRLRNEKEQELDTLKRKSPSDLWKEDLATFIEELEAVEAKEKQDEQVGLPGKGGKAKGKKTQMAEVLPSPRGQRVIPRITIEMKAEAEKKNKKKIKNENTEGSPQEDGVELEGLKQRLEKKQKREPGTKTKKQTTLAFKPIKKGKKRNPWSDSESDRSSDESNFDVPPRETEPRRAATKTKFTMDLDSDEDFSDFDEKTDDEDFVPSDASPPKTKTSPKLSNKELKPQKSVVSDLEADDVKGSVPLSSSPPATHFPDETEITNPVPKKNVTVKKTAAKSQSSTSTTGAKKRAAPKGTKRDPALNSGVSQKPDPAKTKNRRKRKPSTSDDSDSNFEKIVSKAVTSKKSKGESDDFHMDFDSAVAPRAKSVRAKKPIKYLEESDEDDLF
compound,measurement,setting,value
COc1ccc(NC(=S)N[C@@H]2c3cc4c(cc3[C@@H](c3cc(OC)c(OC)c(OC)c3)[C@H]3C(=O)OC[C@@H]32)OCO4)cc1,Activity,DU-145 [1],5.31%
same,Activity,DU-145 [2],Active
same,Activity,DU-145 [3],30.8%
same,Activity,DU-145 [4],27.87%
same,Activity,DU-145 [5],74.57%
same,Activity,DU-145 [6],22.55%
same,selectivity ratio,[7],81.7
same,IC50,DU-145 [8],0.5 µM
same,Activity,DU-145 [9],Active
same,Activity,DU-145 [10],59.8%
same,Activity,DU-145 [11],19.5%
same,Activity,DU-145 [12],Active
same,Activity,DU-145 [13],3.38%
same,Activity,DU-145 [14],Active
same,Activity,DU-145 [15],2.3%
same,Activity,DU-145 [16],Active
same,Activity,DU-145 [17],41.7%
same,IC50,LNCaP,17.6 µM
same,Activity,DU-145 [18],26.3%
same,Activity,DU-145 [19],Active
same,Activity,DU-145 [20],Active
same,Activity,DU-145 [21],Active
same,Activity,DU-145 [22],33.5%
same,Activity,DU-145 [23],28.4%
same,Activity,DU-145 [24],27.9%
same,Activity,DU-145 [25],15.35%
same,Activity,DU-145 [26],Active
same,Activity,DU-145 [27],14.8%
same,Activity,DU-145 [28],1.07%
same,selectivity ratio,[29],2.3
same,IC50,[30],40.9 µM
same,Activity,DU-145 [31],Active
same,Activity,DU-145 [32],27.8%
same,Activity,DU-145 [33],16.75%
same,Activity,DU-145 [34],Active
same,Activity,DU-145 [35],44.38%
same,Activity,DU-145 [36],26.68%
same,inhibition,[37],Active
same,Activity,DU-145 [38],Active
same,IC50,[39],3.85 µM
same,Activity,DU-145 [40],Active
same,IC50,MDA-MB-231,18 µM
same,IC50,A549,37.6 µM
